Source: ChEMBL document CHEMBL2407075, “Sulphonamido-quinoxalines: search for anticancer agent” (Eur J Med Chem, 2013)

How the values were obtained:
Type in all cases: functional
[1] = system: CAKI-1; test: Growth inhibition of human CAKI-1 cells assessed as cell growth at 10^-4 M after 48 hrs by sulforhodamine B assay; conditions: CAKI-1, 48 h, read-out: Activity
How it was run: (§1)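 Five-dose NCI-60 run (0.01, 0.1, 1, 10 and 100 µM, as 10-fold dilutions from a DMSO stock made at 400× the top final level). Cells were grown in RPMI 1640 with 5% FBS and 2 mM glutamine and plated for 24 h. They were then exposed for 48 h at 37 °C and 5% CO2. TCA fixation was followed by SRB staining with A515 read-out. Percent growth was taken relative to time-zero and control plates.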

[2] = system: NCI-H322M; test: Growth inhibition of human NCI-H322M cells assessed as cell growth at 10^-4 M after 48 hrs by sulforhodamine B assay; conditions: read-out: Activity
[3] = system: NCI-H23; test: Growth inhibition of human NCI-H23 cells assessed as cell growth at 10^-4 M after 48 hrs by sulforhodamine B assay; conditions: NCI-H23, 48 h, read-out: Activity
[4] = Growth inhibition of human EKVX cells assessed as cell growth at 10^-4 M after 48 hrs by sulforhodamine B assay; conditions: read-out: Activity; how it was run: as §1
[5] = system: MOLT-4; test: Growth inhibition of human MOLT4 cells assessed as cell growth at 10^-4 M after 48 hrs by sulforhodamine B assay; conditions: MOLT-4, 48 h, read-out: Activity
[6] = system: MDA-MB-231; test: Growth inhibition of human MDA-MB-231 cells assessed as cell growth at 10^-5 M after 48 hrs by sulforhodamine B assay; conditions: MDA-MB-231, 48 h, read-out: Activity
[7] = system: DU-145; test: Growth inhibition of human DU145 cells assessed as cell growth at 10^-5 M after 48 hrs by sulforhodamine B assay; conditions: DU-145, 48 h, read-out: Activity; how it was run: as §1
[8] = system: Malme-3M; test: Growth inhibition of human MALME-3M cells assessed as cell growth at 10^-5 M after 48 hrs by sulforhodamine B assay; conditions: read-out: Activity
[9] = system: SF-295; test: Growth inhibition of human SF295 cells assessed as cell growth at 10^-5 M after 48 hrs by sulforhodamine B assay; conditions: SF-295, 48 h, read-out: Activity
[10] = system: HCT-116; test: Growth inhibition of human HCT116 cells assessed as cell growth at 10^-5 M after 48 hrs by sulforhodamine B assay; conditions: HCT-116, 48 h, read-out: Activity
How it was run: (§2)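 Five-dose screen at NCI. Cells in RPMI 1640 with 5% FBS and 2 mM L-glutamine, seeded at 5000–40,000 cells/well and grown 24 h at 37 °C, 5% CO2 before dosing, with time-zero plates TCA-fixed. Drug diluted from DMSO stock to 0.01, 0.1, 1, 10 and 100 µM final, 48 h. Cells fixed with cold TCA (10% final), stained with 0.4% SRB and read at 515 nm. Percent growth from Tz, control and test absorbances; GI50, TGI and LC50 from dose-response curves.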

[11] = Growth inhibition of human HCC2998 cells assessed as cell growth at 10^-5 M after 48 hrs by sulforhodamine B assay; conditions: HCC 2998, 48 h, read-out: Activity; how it was run: as §2
[12] = system: NCI-H322M; test: Growth inhibition of human NCI-H322M cells assessed as cell growth at 10^-5 M after 48 hrs by sulforhodamine B assay; conditions: read-out: Activity
[13] = system: SN12C; test: Growth inhibition of human SN12C cells assessed as cell growth at 10^-6 M after 48 hrs by sulforhodamine B assay; conditions: read-out: Activity
[14] = system: A498; test: Growth inhibition of human A498 cells assessed as cell growth at 10^-6 M after 48 hrs by sulforhodamine B assay; conditions: A498, 48 h, read-out: Activity; how it was run: as §1
[15] = Growth inhibition of human NCI-ADR-RES cells assessed as cell growth at 10^-6 M after 48 hrs by sulforhodamine B assay; conditions: read-out: Activity
[16] = system: UACC-62; test: Growth inhibition of human UACC62 cells assessed as cell growth at 10^-6 M after 48 hrs by sulforhodamine B assay; conditions: UACC-62, 48 h, read-out: Activity
[17] = system: U-251; test: Growth inhibition of human U251 cells assessed as cell growth at 10^-6 M after 48 hrs by sulforhodamine B assay; conditions: U-251, 48 h, read-out: Activity
[18] = system: SW-620; test: Growth inhibition of human SW620 cells assessed as cell growth at 10^-6 M after 48 hrs by sulforhodamine B assay; conditions: SW-620, 48 h, read-out: Activity
[19] = system: COLO 205; test: Growth inhibition of human COLO205 cells assessed as cell growth at 10^-6 M after 48 hrs by sulforhodamine B assay; conditions: COLO 205, 48 h, read-out: Activity; how it was run: as §1
[20] = system: NCI-H322M; test: Growth inhibition of human NCI-H322M cells assessed as cell growth at 10^-6 M after 48 hrs by sulforhodamine B assay; conditions: read-out: Activity
[21] = system: HOP-92; test: Growth inhibition of human HOP92 cells assessed as cell growth at 10^-6 M after 48 hrs by sulforhodamine B assay; conditions: HOP-92, 48 h, read-out: Activity; how it was run: as §2
[22] = system: A498; test: Growth inhibition of human A498 cells assessed as cell growth at 10^-7 M after 48 hrs by sulforhodamine B assay; conditions: A498, 48 h, read-out: Activity; how it was run: as §1
[23] = system: OVCAR-4; test: Growth inhibition of human OVCAR4 cells assessed as cell growth at 10^-7 M after 48 hrs by sulforhodamine B assay; conditions: OVCAR-4, 48 h, read-out: Activity
[24] = Growth inhibition of human Hs 578T cells assessed as cell growth at 10^-8 M after 48 hrs by sulforhodamine B assay; conditions: read-out: Activity; how it was run: as §2
[25] = system: ACHN; test: Growth inhibition of human ACHN cells assessed as cell growth at 10^-8 M after 48 hrs by sulforhodamine B assay; conditions: read-out: Activity; how it was run: as §1
[26] = system: SK-MEL-5; test: Growth inhibition of human SK-MEL-5 cells assessed as cell growth at 10^-8 M after 48 hrs by sulforhodamine B assay; conditions: SK-MEL-5, 48 h, read-out: Activity
[27] = system: U-251; test: Growth inhibition of human U251 cells assessed as cell growth at 10^-8 M after 48 hrs by sulforhodamine B assay; conditions: U-251, 48 h, read-out: Activity
[28] = system: KM12; test: Growth inhibition of human KM12 cells assessed as cell growth at 10^-8 M after 48 hrs by sulforhodamine B assay; conditions: KM12, 48 h, read-out: Activity
[29] = system: RPMI-8226; test: Growth inhibition of human RPMI8226 cells assessed as cell growth at 10^-8 M after 48 hrs by sulforhodamine B assay; conditions: RPMI-8226, 48 h, read-out: Activity
[30] = system: UACC-62; test: Growth inhibition of human UACC62 cells after 48 hrs by sulforhodamine B assay; conditions: UACC-62, 48 h, read-out: LC50 (the source's name)
[31] = Growth inhibition of human EKVX cells after 48 hrs by sulforhodamine B assay; conditions: for CC50: read-out: LC50 (the source's name)
How it was run: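 Adherent cells in RPMI 1640 with 5% FBS and 2 mM L-glutamine were plated at 5000–40,000 cells/well and grown 24 h. Five concentrations (0.01–100 µM, DMSO stock) were added for 48 h at 37 °C. Cells were fixed with cold TCA (10% final) and stained with SRB, read at 515 nm. GI50 came from log concentration–growth curves against time-zero and control plates.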

SMILES | growth at 100 µM [1] [%] | growth at 100 µM [2] [%] | growth at 100 µM [3] [%] | growth at 100 µM [4] [%] | growth at 100 µM [5] [%] | growth at 10 µM [6] [%] | growth at 10 µM [7] [%] | growth at 10 µM [8] [%] | growth at 10 µM [9] [%] | growth at 10 µM [10] [%] | growth at 10 µM [11] [%] | growth at 10 µM [12] [%] | growth at 1 µM [13] [%] | growth at 1 µM [14] [%] | growth at 1 µM [15] [%] | growth at 1 µM [16] [%] | growth at 1 µM [17] [%] | growth at 1 µM [18] [%] | growth at 1 µM [19] [%] | growth at 1 µM [20] [%] | other results
O=S(=O)(Nc1ccc(Cl)cc1)c1ccc2nc(-c3ccccc3)c(-c3ccccc3)nc2c1 | 65 | 88 | 72 | 65 | 68 | -78 | 26 | -43 | -53 | 1 | 2 | 37 | 93 | 65 | 89 | 76 | 87 | 88 | 103 | 98 | growth at 1 µM [21]: 78%; growth at 0.1 µM [22]: 76%; growth at 0.1 µM [23]: 90%; growth at 0.01 µM [24]: 84%; growth at 0.01 µM [25]: 102%; growth at 0.01 µM [26]: 95%; growth at 0.01 µM [27]: 97%; growth at 0.01 µM [28]: 103%; growth at 0.01 µM [29]: 103%; CC50 [30]: > 100 µM; CC50 [31]: > 100 µM
O=S(=O)(Nc1ccccn1)c1ccc2nc(-c3ccccc3)c(-c3ccccc3)nc2c1 | 73 | 65 | 42 | 50 | 48 | -60 | 31 | -40 | -56 | 1 | -14 | 35 | 91 | 66 | 84 | 75 | 84 | 87 | 94 | 108 | growth at 1 µM [21]: 77%; growth at 0.1 µM [22]: 87%; growth at 0.1 µM [23]: 102%; growth at 0.01 µM [24]: 93%; growth at 0.01 µM [25]: 99%; growth at 0.01 µM [26]: 95%; growth at 0.01 µM [27]: 99%; growth at 0.01 µM [28]: 91%; growth at 0.01 µM [29]: 108%; CC50 [30]: > 100 µM; GI50 [31]: 2.69 µM; TGI [31]: > 100 µM; CC50 [31]: > 100 µM
